Active and inactive are the calls of the source. The rule behind the calls is not given here.

Data set [1] addresses Neuronal acetylcholine receptor; alpha2/beta2 (Rattus norvegicus, UniProt P12389+P12390). Description: Displacement of [3H]epibatidine from rat alpha2beta2 nAChR by liquid scintillation counting. Format: protein-complex assay. For orientation: Loss of bound radioactivity is the signal in a displacement assay; it reports binding, not function.
The target of data set [2] is Neuronal acetylcholine receptor; alpha2/beta4 (Rattus norvegicus, UniProt P12389+P12392). Briefly: Displacement of [3H]epibatidine from rat alpha2beta4 nAChR by liquid scintillation counting. Format: protein-complex assay.
Data set [3] concerns the target Neuronal acetylcholine receptor; alpha3/beta2 (Rattus norvegicus, UniProt P04757+P12390). Description: Displacement of [3H]epibatidine from rat alpha3beta2 nAChR by liquid scintillation counting. Format: protein-complex assay.
The target of data set [4] is Neuronal acetylcholine receptor; alpha3/beta4 (Rattus norvegicus, UniProt P04757+P12392). Description: Displacement of [3H]epibatidine from rat alpha3beta4 nAChR by liquid scintillation counting. The format is protein-complex assay.
Data set [5] deals with Neuronal acetylcholine receptor; alpha4/beta2 (Rattus norvegicus, UniProt P09483+P12390). Briefly: Displacement of [3H]epibatidine from rat alpha4beta2 nAChR by liquid scintillation counting. Format: protein-complex assay.
Data set [6] is described as follows: Displacement of [3H]epibatidine from rat forebrain alpha4beta2* nAChR by liquid scintillation counting.
The target in data set [7] is Neuronal acetylcholine receptor; alpha4/beta4 (Rattus norvegicus, UniProt P09483+P12392). Description: Displacement of [3H]epibatidine from rat alpha4beta4 nAChR by liquid scintillation counting. The format is protein-complex assay.
Data set [8] concerns the target T1, Neuronal acetylcholine receptor; alpha4/beta2 (Homo sapiens, UniProt P17787+P43681). Description: Agonist activity at human (alpha4beta2 )2beta2 expressed in human SH-EP1 cells after 9.5 mins by 86Rb+ efflux assay relative to carbamylcholine. Format: cell-based.
The target in data set [9] is T1, Neuronal acetylcholine receptor; alpha4/beta2. Description: Agonist activity at human alpha4beta2 nAChR expressed in human SH-EP1 cells after 9.5 mins by 86Rb+ efflux assay. Format: cell-based.
For data set [10] the target is unchanged. Description: Antagonist activity at human alpha4beta2 expressed in human SH-EP1 cells assessed as reduction in carbamylcholine induced 86Rb+ efflux preincubated for 10 mins followed by carbamylcholine addition measured after 5 mins by Cherenkov counting. The format is cell-based. In short, it runs like this: (§1)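 Same 86Rb+-loaded cells and pH 7.4 efflux buffer. Cells lysed in 0.1 M NaOH/0.1% SDS and Cerenkov counted. Specific efflux = total minus nonspecific (mecamylamine-blocked); inactivation IC50 derived from inhibition of carbamylcholine response.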

Data set [11] can be described thus: Antidepressant activity in C57BL6 mouse at 5 mg/kg, ip administered 15 mins prior to testing by SmartCube automated system based method. The format is functional, organism-based. In short, it runs like this:
(§2)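 Male C57 BL6 mice, group-housed 4 per cage, 22 °C, 12 h light-dark. Compound dissolved in water, given i.p. at 10 mL/kg, 15 min before automated SmartCube session; behaviour captured by digital video and classified by computer algorithms into a behavioural signature.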

Data set [12] in a line: Antidepressant activity in po dosed BALB/cJ mouse assessed as decrease in immobility time administered 30 mins and measured over 6 mins by classical Porsolt's forced swim test. Format: functional, organism-based. In a few lines:
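Male BALB/cJ mice, 8–10 weeks, dosed po in water (10 mL/kg) at 1 and 10 mg/kg; water vehicle, sertraline 20 mg/kg ip as positive control. 30 min later placed in 1 L beaker with 12 cm of 23 °C water; immobility recorded over 6-min trial, total time analysed by ANOVA.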

Data set [13] addresses T1, Neuronal acetylcholine receptor; alpha4/beta2. Description: Agonist activity at human (alpha4beta2 )2alpha4 expressed in human SH-EP1 cells after 9.5 mins by 86Rb+ efflux assay relative to carbamylcholine. Format: cell-based.
Data set [14] is described as follows: Agonist activity at alpha3beta4* nAChR in human SH-SY5Y cells after 9.5 mins by 86Rb+ efflux assay. Format: cell-based. In short, it runs like this:
(§3)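 86Rb+ efflux: cells loaded with ~350,000 cpm 86Rb+ at least 4 h (typically overnight), rinsed with efflux buffer pH 7.4 (130 mM NaCl, 5.4 mM KCl, 2 mM CaCl2, 50 mM HEPES, 5 mM glucose). Test drug alone applied 9.5 min. Efflux normalized, after nonspecific subtraction, to specific efflux of fully efficacious carbamylcholine control; nonspecific defined with carbamylcholine plus mecamylamine; EC50 derived.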

Data set [15] in a line: Antagonist activity at alpha3beta4* in human SH-SY5Y cells assessed as reduction in carbamylcholine induced 86Rb+ efflux preincubated for 10 mins followed by carbamylcholine addition measured after 5 mins by Cherenkov counting. Format: cell-based. In short, it runs like this:
as §1

Data set [16] concerns the target T2, Acetylcholine receptor; alpha1/beta1/delta/gamma (Homo sapiens, UniProt P02708+P07510+P11230+Q07001). Briefly: Agonist activity at alpha1beta1gammadelta nAChR in human TE671/RD cells after 9.5 mins by 86Rb+ efflux assay. Format: cell-based. In a few lines: as §3
Data set [17] concerns the target T2, Acetylcholine receptor; alpha1/beta1/delta/gamma. Briefly: Antagonist activity at alpha1beta1gammadelta nAChR in human TE671/RD cells assessed as reduction in carbamylcholine induced 86Rb+ efflux preincubated for 10 mins followed by carbamylcholine addition measured after 5 mins by Cherenkov counting. Format: cell-based. In a few lines: as §1
Data set [18] can be described thus: Antidepressant activity in C57BL6 mouse at 10 mg/kg, ip administered 15 mins prior to testing by SmartCube automated system based method. Format: functional, organism-based. In a few lines: as §2
In data set [19] the target is alpha3beta4 nAChR (neuronal acetylcholine receptor alpha3/beta4) (Rattus norvegicus, UniProt P04757+P12392). Briefly: Displacement of [3H]epibatidine from rat alpha3beta4 nAChR at 10 uM by liquid scintillation counting. As to conditions: probe [3H]epibatidine.
Chain of alpha3beta4 nAChR (neuronal acetylcholine receptor alpha3/beta4) (P04757 whole entry): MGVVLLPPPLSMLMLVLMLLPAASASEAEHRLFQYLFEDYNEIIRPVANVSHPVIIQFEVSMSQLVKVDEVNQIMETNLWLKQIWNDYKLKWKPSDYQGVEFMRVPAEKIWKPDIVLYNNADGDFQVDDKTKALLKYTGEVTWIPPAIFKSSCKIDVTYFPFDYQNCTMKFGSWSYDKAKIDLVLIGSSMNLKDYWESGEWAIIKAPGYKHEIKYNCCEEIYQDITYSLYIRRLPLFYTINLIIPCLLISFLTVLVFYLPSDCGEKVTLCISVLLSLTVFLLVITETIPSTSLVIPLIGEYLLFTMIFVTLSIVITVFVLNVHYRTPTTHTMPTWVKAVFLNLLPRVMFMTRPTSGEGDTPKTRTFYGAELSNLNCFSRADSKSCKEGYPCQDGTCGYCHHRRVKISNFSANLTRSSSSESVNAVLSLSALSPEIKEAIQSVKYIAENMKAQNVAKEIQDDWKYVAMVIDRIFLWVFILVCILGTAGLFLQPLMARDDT
Chain of alpha3beta4 nAChR (neuronal acetylcholine receptor alpha3/beta4) (P12392 whole entry): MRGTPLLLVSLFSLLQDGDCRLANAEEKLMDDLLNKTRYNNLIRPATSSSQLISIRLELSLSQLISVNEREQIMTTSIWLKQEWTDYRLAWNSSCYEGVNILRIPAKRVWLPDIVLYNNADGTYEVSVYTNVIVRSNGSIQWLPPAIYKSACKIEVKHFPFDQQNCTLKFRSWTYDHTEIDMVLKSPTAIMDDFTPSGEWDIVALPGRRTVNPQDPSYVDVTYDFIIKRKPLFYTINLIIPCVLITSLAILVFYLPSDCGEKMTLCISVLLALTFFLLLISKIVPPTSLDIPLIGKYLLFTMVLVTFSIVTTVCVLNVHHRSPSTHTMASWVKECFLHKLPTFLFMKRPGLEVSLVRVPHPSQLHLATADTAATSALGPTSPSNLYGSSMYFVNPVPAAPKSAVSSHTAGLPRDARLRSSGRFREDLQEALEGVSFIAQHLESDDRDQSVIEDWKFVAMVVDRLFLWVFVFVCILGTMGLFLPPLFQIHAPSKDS

T1 sequence (P17787 whole entry): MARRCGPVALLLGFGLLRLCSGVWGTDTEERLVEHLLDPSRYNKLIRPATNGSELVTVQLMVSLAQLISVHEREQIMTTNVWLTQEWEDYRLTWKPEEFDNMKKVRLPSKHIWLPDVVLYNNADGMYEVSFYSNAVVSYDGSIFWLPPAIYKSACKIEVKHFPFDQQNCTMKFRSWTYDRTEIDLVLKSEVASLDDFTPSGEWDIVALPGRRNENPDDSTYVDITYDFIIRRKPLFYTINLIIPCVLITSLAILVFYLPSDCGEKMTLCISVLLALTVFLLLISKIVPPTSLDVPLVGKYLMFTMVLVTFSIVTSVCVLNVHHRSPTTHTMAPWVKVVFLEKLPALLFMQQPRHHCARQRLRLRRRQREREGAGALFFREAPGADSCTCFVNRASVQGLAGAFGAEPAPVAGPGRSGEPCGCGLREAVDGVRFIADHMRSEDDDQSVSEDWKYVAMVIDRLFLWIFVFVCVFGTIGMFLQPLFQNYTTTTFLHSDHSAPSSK
T1 sequence (P43681 whole entry): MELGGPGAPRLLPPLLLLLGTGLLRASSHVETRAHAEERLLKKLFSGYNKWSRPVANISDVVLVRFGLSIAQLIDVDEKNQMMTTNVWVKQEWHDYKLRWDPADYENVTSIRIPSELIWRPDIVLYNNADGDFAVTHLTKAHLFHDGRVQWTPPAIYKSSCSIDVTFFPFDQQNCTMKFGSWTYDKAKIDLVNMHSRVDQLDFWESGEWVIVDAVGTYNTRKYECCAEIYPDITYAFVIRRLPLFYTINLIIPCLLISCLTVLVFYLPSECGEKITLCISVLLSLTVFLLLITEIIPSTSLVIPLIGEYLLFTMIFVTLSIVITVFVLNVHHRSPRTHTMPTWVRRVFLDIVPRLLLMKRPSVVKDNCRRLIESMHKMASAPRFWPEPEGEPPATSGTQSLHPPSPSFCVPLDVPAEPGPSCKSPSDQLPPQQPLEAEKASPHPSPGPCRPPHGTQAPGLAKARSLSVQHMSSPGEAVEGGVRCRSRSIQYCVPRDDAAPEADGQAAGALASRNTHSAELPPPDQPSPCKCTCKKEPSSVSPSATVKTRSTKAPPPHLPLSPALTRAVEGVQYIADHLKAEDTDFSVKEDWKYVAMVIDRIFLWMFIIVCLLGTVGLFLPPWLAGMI
Chain of Neuronal acetylcholine receptor; alpha3/beta4 (P04757 whole entry): as the sequence (P04757 whole entry) above
Chain of Neuronal acetylcholine receptor; alpha3/beta4 (P12392 whole entry): as the sequence (P12392 whole entry) above
Chain of Neuronal acetylcholine receptor; alpha3/beta2 (P04757 whole entry): as the sequence (P04757 whole entry) above
Chain of Neuronal acetylcholine receptor; alpha3/beta2 (P12390 whole entry): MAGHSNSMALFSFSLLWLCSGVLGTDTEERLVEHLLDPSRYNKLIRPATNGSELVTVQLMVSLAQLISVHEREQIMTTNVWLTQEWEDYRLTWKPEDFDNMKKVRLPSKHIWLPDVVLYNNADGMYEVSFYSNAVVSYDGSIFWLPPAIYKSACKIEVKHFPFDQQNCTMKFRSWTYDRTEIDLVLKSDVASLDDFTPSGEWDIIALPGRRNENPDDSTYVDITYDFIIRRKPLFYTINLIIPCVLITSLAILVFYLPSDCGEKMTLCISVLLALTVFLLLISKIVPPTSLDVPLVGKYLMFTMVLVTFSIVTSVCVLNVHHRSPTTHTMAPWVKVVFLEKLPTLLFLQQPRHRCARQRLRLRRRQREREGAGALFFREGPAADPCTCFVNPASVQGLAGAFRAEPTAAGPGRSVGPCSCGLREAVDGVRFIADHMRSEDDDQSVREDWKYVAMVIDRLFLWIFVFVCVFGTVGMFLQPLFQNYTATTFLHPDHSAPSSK
Chain of Neuronal acetylcholine receptor; alpha4/beta4 (P09483 whole entry): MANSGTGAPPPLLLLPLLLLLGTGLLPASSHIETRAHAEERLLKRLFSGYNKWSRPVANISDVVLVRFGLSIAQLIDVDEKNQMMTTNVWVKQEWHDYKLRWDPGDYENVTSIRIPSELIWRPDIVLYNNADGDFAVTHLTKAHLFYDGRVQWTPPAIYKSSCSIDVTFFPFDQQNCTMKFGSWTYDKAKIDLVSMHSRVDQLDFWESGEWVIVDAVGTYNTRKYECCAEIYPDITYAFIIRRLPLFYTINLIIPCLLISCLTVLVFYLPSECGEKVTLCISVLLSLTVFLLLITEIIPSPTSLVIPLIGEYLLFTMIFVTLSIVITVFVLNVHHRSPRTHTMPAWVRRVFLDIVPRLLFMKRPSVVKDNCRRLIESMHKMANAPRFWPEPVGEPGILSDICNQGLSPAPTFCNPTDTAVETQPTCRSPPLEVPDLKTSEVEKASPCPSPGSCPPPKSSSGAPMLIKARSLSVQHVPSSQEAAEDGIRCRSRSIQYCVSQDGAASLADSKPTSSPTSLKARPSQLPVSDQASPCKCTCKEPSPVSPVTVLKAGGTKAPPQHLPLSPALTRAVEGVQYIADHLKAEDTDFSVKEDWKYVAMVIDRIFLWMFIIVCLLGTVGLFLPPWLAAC
Chain of Neuronal acetylcholine receptor; alpha4/beta4 (P12392 whole entry): as the sequence (P12392 whole entry) above
Chain of Neuronal acetylcholine receptor; alpha4/beta2 (Rattus norvegicus, UniProt P09483+P12390) (P09483 whole entry): as the sequence (P09483 whole entry) above
Chain of Neuronal acetylcholine receptor; alpha4/beta2 (Rattus norvegicus, UniProt P09483+P12390) (P12390 whole entry): as the sequence (P12390 whole entry) above
Chain of Neuronal acetylcholine receptor; alpha2/beta4 (P12389 whole entry): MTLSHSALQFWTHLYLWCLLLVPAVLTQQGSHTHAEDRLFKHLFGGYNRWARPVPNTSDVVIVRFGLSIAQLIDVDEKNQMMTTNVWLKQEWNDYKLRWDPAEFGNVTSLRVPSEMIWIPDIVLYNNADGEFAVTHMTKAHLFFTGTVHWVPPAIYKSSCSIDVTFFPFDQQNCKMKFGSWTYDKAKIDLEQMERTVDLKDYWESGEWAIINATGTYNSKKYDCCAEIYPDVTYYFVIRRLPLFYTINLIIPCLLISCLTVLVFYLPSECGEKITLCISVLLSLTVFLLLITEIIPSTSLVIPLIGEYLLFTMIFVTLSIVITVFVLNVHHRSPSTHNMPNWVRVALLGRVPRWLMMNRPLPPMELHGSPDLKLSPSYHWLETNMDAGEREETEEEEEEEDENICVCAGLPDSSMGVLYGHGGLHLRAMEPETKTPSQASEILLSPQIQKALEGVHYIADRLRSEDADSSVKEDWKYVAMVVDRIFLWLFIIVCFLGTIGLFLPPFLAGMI
Chain of Neuronal acetylcholine receptor; alpha2/beta4 (P12392 whole entry): as the sequence (P12392 whole entry) above
Chain of Neuronal acetylcholine receptor; alpha2/beta2 (P12389 whole entry): as the sequence (P12389 whole entry) above
Chain of Neuronal acetylcholine receptor; alpha2/beta2 (P12390 whole entry): as the sequence (P12390 whole entry) above

Turning to `c1cncc(N2CCCNCC2)c1`, the inhibitory constant (Ki) was determined as 1.1 nM in data set [1]; 62 nM in data set [2]; 5.1 nM in [3]; 366 nM in data set [4]; 3.4 nM in data set [5]; 3.3 nM in [6]. For the same compound, in data set [7], the Ki stood at 71.6 nM.
On to `COCC[C@H]1C[C@@H]1c1cncc(N2CCCNCC2)c1`, for which the figures for the Efficacy in data set [8], in [10] and in data set [13] were 81%, 74% and -9.3%, respectively. Also, the Ki was 0.3 nM in [1]; 460 nM in data set [2]; 17 nM in data set [3]; > 10000 nM in data set [4]; 0.7 nM in [5]; 2.7 nM in data set [6]. Moreover, affinity in [7] was put at a Ki of 151 nM. The EC50 in data set [9] is 15.9 nM; in data set [14], > 10000 nM; in [16], > 10000 nM. Further, the IC50 in data set [10] was 16 nM; in [15], > 10000 nM; in [17], > 10000 nM. Besides, in data set [11], the result was Active. Moreover, the Activity result in data set [12] is “Dose-dependent effect”.
For the compound `COCC[C@@H]1C[C@H]1c1cncc(N2CCCNCC2)c1`, the Efficacy was 63% in data set [8], 79% in [10] and -5.6% in data set [13]. For the same compound, the Ki in data set [1] was 0.3 nM; in [2], 256 nM; in [3], 15.8 nM; in data set [4], > 10000 nM; in data set [5] it was 0.5 nM; in [6], 2.7 nM. Besides, in data set [7], the Ki came out at 168 nM. For the same compound, the results for the EC50 in data set [9], in [14] and in [16] were 17.1 nM, > 10000 nM and > 10000 nM, respectively. In addition, the half-inhibitory concentration (IC50) in [10] was 15.7 nM; in [15] it was > 10000 nM; in [17], > 10000 nM. Besides, the result in [18] was Active.
Consider `COCC[C@@H]1C[C@H]1c1cncc(N2C[C@@H]3C[C@H]2CN3)c1`, for which the Ki in data set [1] was determined as 43.1 nM; in data set [3], 617 nM; in data set [7], 8450 nM. Also, the EC50 in [14] and in data set [16] was > 10000 nM each time. Moreover, the IC50 in data set [15] and in [17] was > 10000 nM each time.
As to `CN1CCCN(c2cncc(-c3cc(CCO)no3)c2)CC1`, the Ki was 46.3 nM in [1], > 10000 nM in data set [2], 1040 nM in data set [3] and 4940 nM in data set [7]. Moreover, the inhibition at 10 µM in data set [19] is < 50%. Further, the 50% effective concentration (EC50) in data set [14] and in [16] was > 10000 nM in each case. In addition, the IC50 in [15] and in data set [17] was > 10000 nM each time.
As for `COCC[C@H]1C[C@@H]1c1cncc(N2CCCN(C)CC2)c1`, the Ki turned out to be 18.1 nM in data set [1]; 681 nM in [3]; 25.4 nM in data set [5]; 33.8 nM in data set [6]; 4810 nM in [7]. Further, the EC50 in [9] was > 1000 nM; in data set [14], > 10000 nM; in data set [16] it was > 10000 nM. Moreover, in data set [9] (sh-ep1), the pEC50 is listed as < 6. Besides, the IC50 in [10] is > 1000 nM; in data set [15], > 10000 nM; in [17] it was > 10000 nM. In addition, the pIC50 in data set [10] (sh-ep1) was < 6.
Regarding `COCC[C@H]1C[C@@H]1c1cncc(N2C[C@@H]3C[C@H]2CN3)c1`, the Ki in data set [1] came to 3.1 nM; in [2] it was 4810 nM; in data set [3], 141 nM; in [7] it was 1340 nM. The EC50 in [14] and in data set [16] was > 10000 nM throughout. Further, the IC50 in data set [15] and in [17] was > 10000 nM each time.
For `c1cncc(N2CC3CC2CN3)c1` (stereo not drawn), the Ki in data set [1] was determined as 0.3 nM; in [2], 15.2 nM; in data set [3] it was 3.1 nM; in data set [4], 64.6 nM; in [5] it was 1 nM; in data set [6] it was 0.8 nM. Moreover, the inhibition constant Ki in [7] is 7.7 nM.
Turning to `OCCc1cc(-c2cncc(N3CCCNCC3)c2)on1`, the Efficacy is 58% in data set [8], 68% in [10] and -5% in data set [13]. In addition, the Ki in data set [1] turned out to be 0.8 nM; in data set [2], 331 nM; in data set [3] it was 42 nM; in data set [4] it was 8100 nM; in data set [5] it was 0.8 nM; in data set [6], 3.5 nM. In addition, the Ki in [7] turned out to be 67.6 nM. Moreover, the concentration giving a half-maximal response (EC50) in [9] is 30.9 nM; in data set [14], > 10000 nM; in data set [16] it was > 10000 nM. The IC50 was 50.8 nM in data set [10], > 10000 nM in data set [15] and > 10000 nM in data set [17]. The outcome in data set [18] was Active.

Broadly, the Ki is the equilibrium dissociation constant of an inhibitor or competing ligand from its target. The low end stands for a stronger hold on the target, the high end for a looser hold on the target. Broadly, the EC50 is the midpoint of the concentration-response curve. The low end stands for a more potent agent, the high end for a less potent agent. One may read the IC50 as the midpoint of a concentration-inhibition curve. One may read the inhibition as the share of the control response that was lost under treatment. Lower therefore signals a weak effect. For orientation: pEC50 means the negative decadic logarithm of the EC50, by convention in mol/L. Read a low pEC50 as a large EC50. Broadly, the pIC50 is −log10 of the IC50, conventionally taken in molar units.

Values taken from ChEMBL document CHEMBL3877245 (Eur J Med Chem, 2016).
